Laboratory results as given in article PMC9924909 (Brain, 2022).
Several values for one entry are separate records, joined by “and”; a condition that tells them apart may be missing. Equal values may be shown once. Entries after “also recorded” stand apart in the source; their conditions may differ.

Experiments:
glucosylceramide = assay: Glucosylceramide concentration in plasma and CSF, LEAP trial; format: in vivo, human
In short: (§1)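 CSF collected by lumbar puncture at baseline and Weeks 1, 4, 26, 52; plasma at baseline and Weeks 1, 4, 12, 26, 39, 52. Dosing was oral test compound 15 mg once daily with maintenance IV enzyme replacement. LLOQ: glucosylceramide 0.1 μg/ml plasma, 2.0 ng/ml CSF; glucosylsphingosine 5.0 ng/ml plasma, 5 pg/ml CSF. Change from baseline summarised as median percentage with interquartile range and 95% CI.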

adults with GD3 [1] = assay: Horizontal and vertical saccadic eye movements; format: in vivo, human; settings: after 1 year; horizontal or vertical velocity and amplitude
In short: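 Horizontal and vertical saccades recorded non-invasively and assessed by a central reader. Eye-position and target traces were filtered to give eye velocity. Saccades were detected by velocity criteria, and amplitude, duration and peak velocity were derived. Patients took oral test compound 15 mg once daily on top of maintenance IV enzyme replacement for 1 year.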

plasma glucosylceramide = settings: cited from earlier work
ceramide = assay: Ceramide in CSF; format: in vivo, human; settings: baseline and throughout the study
In short: (§2)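 Exploratory CSF biomarkers quantified in CSF taken by lumbar puncture at baseline and Weeks 1, 4, 26 and 52. Adults with GD3 received oral test compound 15 mg once daily plus maintenance IV enzyme replacement for 52 weeks.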

adults with GD3 [2] = assay: Brain volumetric MRI, tensor-based morphometry; format: in vivo, human
In short: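 MRI of brain and brainstem (at least T1 and T2) at baseline, Week 26 and Week 52 on 1.5 or 3 T scanners, read centrally by a reviewer blinded to patient and time point. FreeSurfer parcellation. Tensor-based morphometry: symmetric log-demons registration of baseline/follow-up pairs with a cross-correlation metric. The Jacobian determinant integrated over each region gives the rate of volume change.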

[3] = Venglustat plasma pharmacokinetics, LEAP trial; format: in vivo, human; settings: for plasma venglustat concentration, mean (SD): 10 patients (Patient 9 excluded); for plasma venglustat concentration, Patient 9: single patient with low exposure
In short: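 Plasma sampled on Day 1 pre-dose and at 1, 2, 4, 8 and 24 h. Further samples taken 2–4 h post-dose at Weeks 4, 26 and 52, and pre-dose at Weeks 12 and 39. Oral test compound 15 mg once daily. […] Values below LLOQ entered as 0.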

adults with GD3 [4] = assay: Resting functional MRI connectivity; format: in vivo, human
In short: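 Resting-state BOLD fMRI at baseline, Week 26 and Week 52, analysed centrally and blinded. Regions of interest came from FreeSurfer segmentation masks, using parcellation of the baseline high-resolution 3D-T1 image. Full and partial connectivity were computed between resting-state networks 1, 2, 3, 6, 7 and 8 using published template maps.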

adults with GD3 [5] = assay: Systemic manifestations of GD; format: in vivo, human
In short: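 Haemoglobin, platelet count, and liver and spleen volumes assessed per standard clinical practice over 1 year of daily oral test compound 15 mg plus maintenance IV enzyme replacement. Bone mineral density measured by DXA; bone marrow burden scored from lumbar spine and femur MRI. Lung function followed ATS standards: spirometry (FVC, FEV₁), total lung capacity and carbon monoxide diffusing capacity.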

glucosylsphingosine = assay: Glucosylsphingosine concentration in plasma and CSF, LEAP trial; format: in vivo, human
In short: as §1

[6] = Venglustat CSF pharmacokinetics, LEAP trial; format: in vivo, human; settings: for CSF venglustat concentration, mean (SD): 10 patients (Patient 9 excluded); for CSF venglustat concentration, Patient 9: single patient with low exposure
In short: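 CSF for drug levels collected pre-dose on Day 1 and 2–4 h post-dose at Weeks 4, 26 and 52 (reported as ~4 h), while on oral test compound 15 mg once daily. Concentrations summarised descriptively, with one patient excluded from summary statistics. Values below LLOQ entered as 0.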

adults with GD3 [7] = assay: Trail Making Test; format: in vivo, human
In short: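 Neurocognition measured with the Trail Making Test: Part A (timed visual search and psychomotor speed) and Part B (set-shifting, executive component). Trail B minus Trail A time was derived to remove graphomotor and visual-scanning variance. Baseline versus Week 52 under oral test compound 15 mg once daily plus maintenance IV enzyme replacement.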

adults with GD3 [8] = assay: Vineland Adaptive Behavior Scale II; format: in vivo, human; settings: over 1 year of venglustat treatment
[9] = test system: monosialodihexosylganglioside; assay: Monosialodihexosylganglioside in CSF; format: in vivo, human; settings: Weeks 4, 26 and 52; measurable at baseline in eight of 11 patients
In short: as §2

adults with GD3 [10] = assay: Ataxia, Scale for Assessment and Rating of Ataxia; format: in vivo, human
[11] = baseline to Week 52, 11 patients
[12] = individual patients, baseline to Week 52
[13] = after 1 year, patient with low venglustat exposure
[14] = Week 4, ~4 h post-dose, 15 mg once daily
[15] = Week 26, ~4 h post-dose, 15 mg once daily
[16] = Week 52, ~4 h post-dose, 15 mg once daily

CC(C)(NC(=O)O[C@@H]1CN2CCC1CC2)c1csc(-c2ccc(F)cc2)n1 [Venglustat]
median glucosylceramide reduction in CSF (glucosylceramide; [11]): 81%
median glucosylceramide reduction in plasma (glucosylceramide; [11]): 78%
Glucosylceramide concentration, CSF, Change (glucosylceramide; [12]): −4.04 ng/ml and −4.95 ng/ml and −8.95 ng/ml and +1.64 ng/ml and −4.17 ng/ml and −4.7 ng/ml and −3.32 ng/ml and −3.53 ng/ml and −7.02 ng/ml and −13.3 ng/ml
Glucosylceramide concentration, CSF, Percentage change (glucosylceramide; [12]): −80.2% and −83.2% and −80.6% and +37.1% and −80.7% and −82.5% and −47.4% and −77.9% and −76.9% and −87.5% and −93%
Glucosylceramide concentration, Plasma, Change (glucosylceramide; [12]): −4.31 μg/ml and −5.49 μg/ml and −4.7 μg/ml and +1.14 μg/ml and −3.97 μg/ml and −2.24 μg/ml and −5.31 μg/ml and −4.19 μg/ml and −3.68 μg/ml and −6.69 μg/ml
Glucosylceramide concentration, Plasma, Percentage change (glucosylceramide; [12]): −82.5% and −78.4% and −71.6% and +13.7% and −78.2% and −85.9% and −45.8% and −84% and −80.3% and −77% and −85.1%
treatment effect on saccadic eye movements (adults with GD3 [1]): no clear evidence of a treatment effect
mean plasma glucosylceramide reduction from baseline (plasma glucosylceramide; 15 mg once daily, Day 15, healthy volunteers): 74.6%
safety and tolerability in healthy volunteers (plasma glucosylceramide; once-daily dosing of up to 15 mg): favourable safety and tolerability profile
Emax (plasma glucosylceramide reduction) (plasma glucosylceramide; pharmacokinetic-pharmacodynamic modelling after repeated dosing): 80%
ceramide concentrations in CSF (ceramide): within reference ranges
ventricular volume increase, Patient 9 (adults with GD3 [2]; [13]): 9.6%
whole brain volume reduction, Patient 9 (adults with GD3 [2]; [13]): 1.57%
change in whole brain volume, Patient 9 (adults with GD3 [2]; after 1 year, patient with low-to-undetectable venglustat exposure, baseline 882 951 mm^3): −13894.8 mm^3
MRI whole brain volume, Percentage change (adults with GD3 [2]; [12]): −0.52% and 0.38% and 0.11% and −1.57% and −0.22% and −0.23% and 0.025% and 0.48% and 0.21%
regional brain volume change (mean atrophy ± SD), left cuneus (adults with GD3 [2]; vMRI Group A, Week 52): 37.2 ± 46.2
regional brain volume change (mean atrophy ± SD), left entorhinal (adults with GD3 [2]; vMRI Group A, Week 52): 34.5 ± 32.1
regional brain volume change (mean atrophy ± SD), left lingual (adults with GD3 [2]; vMRI Group A, Week 52): 50.1 ± 80.0
regional brain volume change (mean atrophy ± SD), left pericalcarine (adults with GD3 [2]; vMRI Group A, Week 52): 18.5 ± 22.0
regional brain volume change (mean atrophy ± SD), left putamen (adults with GD3 [2]; vMRI Group A, Week 52): 94.7 ± 78.7
regional brain volume change (mean atrophy ± SD), right accumbens area (adults with GD3 [2]; vMRI Group A, Week 52): 12.9 ± 9.6
regional brain volume change (mean atrophy ± SD), right amygdala (adults with GD3 [2]; vMRI Group A, Week 52): 60.8 ± 74.9
regional brain volume change (mean atrophy ± SD), right postcentral (adults with GD3 [2]; vMRI Group A, Week 52): 91.7 ± 100.0
regional brain volume change (mean atrophy ± SD), right putamen (adults with GD3 [2]; vMRI Group A, Week 52): 97.8 ± 100.8
ventricle volume change (mean ± SD) (adults with GD3 [2]; vMRI Group A, Week 52): −438 ± 696.9
accumulation in plasma after once-daily dosing versus Day 1 ([3]; 4 h post-dose plasma concentrations, 15 mg once daily): ~2 fold
plasma venglustat concentration, mean (SD) ([3]; Day 1, ~4 h post-dose, 15 mg once daily): 48 (17.5) ng/ml
plasma venglustat concentration, mean (SD) [3, 14]: 116 (48.1) ng/ml
plasma venglustat concentration, Patient 9 ([3]; Week 4): 102 ng/mL
plasma venglustat concentration, mean (SD) [3, 15]: 120 (40.1) ng/ml
plasma venglustat concentration, Patient 9 ([3]; Week 26): 53.3 ng/mL
plasma venglustat concentration, mean (SD) [3, 16]: 114 (65.8) ng/ml
plasma venglustat concentration, Patient 9 ([3]; Week 52): undetectable
AUC(0-t) ([3]; human, plasma, po, 15 mg): 851 ng·h/mL
Cmax ([3]; human, plasma, po, 15 mg): 58.1 ng/mL
Tmax ([3]; human, plasma, po, 15 mg): 2 h
steady state reached (plasma) ([3]; mean plasma concentrations, Patient 9 excluded, 15 mg once daily): ≤ 4 Week
functional connectivity relative to baseline (adults with GD3 [4]; Weeks 26 and 52, patients with venglustat exposure (fMRI Group A)): stronger connectivity
maximal increased correlation coefficient (adults with GD3 [4]; fMRI Group A (nine patients)): 0.19 ± 0.16
lumbar spine bone mineral density category (adults with GD3 [5]; after 1 year, seven patients with data): five patients remained in the same bone density category
interstitial lung disease (adults with GD3 [5]; after 1 year, seven patients with detectable disease at baseline): four improved
bone marrow burden scores (adults with GD3 [5]; during 1 year of treatment, 11 patients): remained in the same severity category in 10 patients
haemoglobin concentrations, platelet counts, spleen and liver volumes (adults with GD3 [5]; throughout 1 year, reference range for healthy persons): remained in this range
median glucosylsphingosine reduction in CSF (glucosylsphingosine; [11]): 70%
median glucosylsphingosine reduction in plasma (glucosylsphingosine; [11]): 56%
Glucosylsphingosine concentration, CSF, Change (glucosylsphingosine; [12]): −72 pg/ml and −23.2 pg/ml and −30.2 pg/ml and +75.8 pg/ml and −15.75 pg/ml and −53.5 pg/ml and −9.8 pg/ml and −14.3 pg/ml and −17.3 pg/ml and −32.7 pg/ml and −35.7 pg/ml
Glucosylsphingosine concentration, CSF, Percentage change (glucosylsphingosine; [12]): −72% and −48% and −44.7% and +313.2% and −69.7% and −95.5% and −46% and −71.1% and −87.4% and −75.7% and −70.3%
Glucosylsphingosine concentration, Plasma, Change (glucosylsphingosine; [12]): −3.2 ng/ml and −18.9 ng/ml and −33 ng/ml and +69 ng/ml and −3.79 ng/ml and −22.5 ng/ml and −6.28 ng/ml and −8.67 ng/ml and −8.07 ng/ml and −4.5 ng/ml and −31.3 ng/ml
Glucosylsphingosine concentration, Plasma, Percentage change (glucosylsphingosine; [12]): −56.1% and −50.7% and −41.4% and +43.4% and −60.3% and −57.8% and −71.5% and −59.8% and −47.8% and −23.3% and −64%
CSF venglustat concentration, mean (SD) [6, 14]: 6.63 (2.42) ng/ml
CSF venglustat concentration, Patient 9 ([6]; Week 4): 3.05 ng/mL
CSF venglustat concentration, mean (SD) [6, 15]: 6.77 (1.96) ng/ml
CSF venglustat concentration, Patient 9 ([6]; Week 26): 1.77 ng/mL
CSF venglustat concentration, mean (SD) [6, 16]: 6.14 (3.44) ng/ml
CSF venglustat concentration, Patient 9 ([6]; Week 52): undetectable
steady state reached (CSF) ([6]; mean CSF concentrations, Patient 9 excluded, 15 mg once daily): ≤ 4 Week
crossing of the blood–brain barrier ([6]; venglustat detectable in CSF 4 h post dose over 1 year (excluding Patient 9)): crossed the blood–brain barrier
time to complete TMT Trail A at Week 52, mean (SD) (adults with GD3 [7]; baseline 54.4 (47.5) s): 53.5 (43.1) s
time to complete Trail B minus Trail A at Week 52, mean (adults with GD3 [7]; baseline 99.3 s): 61.7 s
time to complete TMT Trail B at Week 52, mean (SD) (adults with GD3 [7]; baseline 153.6 (149.4)): 115.3 (76.8) seconds
patients with reduction in Trail B minus Trail A time (adults with GD3 [7]; baseline to Week 52): 7 of 11
time to complete TMT Trail A, mean change (adults with GD3 [7]; baseline to Week 52, 95% CI: −21.0 to 19.4): -0.8 s
time to complete Trail B minus Trail A, mean change (adults with GD3 [7]; baseline to Week 52, 95% CI: −88.1 to 13.0): -37.5 s
time to complete TMT Trail B, mean change (adults with GD3 [7]; baseline to Week 52, 95% CI: −104.8 to 28.1): -38.4 s
patients with reduction in TMT Trail B time (adults with GD3 [7]; baseline to Week 52, marked reduction): 8 of 11
patients with reduction in TMT Trail A time (adults with GD3 [7]; baseline to Week 52, minor reduction): 5 of 11
Vineland II domain scores over time (adults with GD3 [8]): deteriorated in all domains; also recorded: All domains decreased in normative score
monosialodihexosylganglioside in CSF on treatment [9]: undetectable in all CSF samples
total modified SARA score at Week 52, mean (adults with GD3 [10]; 11 patients, baseline mean 2.68, scale 0–32): 1.55
total modified SARA score, mean change from baseline (adults with GD3 [10]; Week 52, 95% CI: −2.06 to −0.21): −1.14 points
patients with slightly improved total modified SARA score (adults with GD3 [10]; [11]): nine patients; also recorded: nine of 11
